Data from ChEMBL document CHEMBL4330094, “Potent Metabolic Sialylation Inhibitors Based on C-5-Modified Fluorinated Sialic Acids” (J Med Chem, 2019).
pEC50: −log10 of the molar value. Activity calls are given as the source filed them. The calls are words filed in the database; no cut-off is given here.

What was measured:
[1] = Inhibition of sialyltransferase in mouse B16F10 cells assessed as decrease in lectin binding after 3 days by biotinylated MAL2 lectin and streptavidin-PE based flow cytometry; format: cell-based
Outline: (§1)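 Each cell line was incubated 3 days with increasing compound concentrations or equivalent DMSO. Cells were stained with biotinylated MALII (5 µg/ml) in carbo-free blocking buffer with 1 mM CaCl/MgCl for 45-60 min at 4 °C, washed in PBS/1% BSA/0.02% azide, then stained with streptavidin-PE for 20 min at 4 °C. For flow cytometry, MFI was normalized to control as % lectin binding.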

[2] = Inhibition of sialyltransferase in human THP1 cells assessed as decrease in lectin binding after 3 days by biotinylated MAL2 lectin and streptavidin-PE based flow cytometry; format: cell-based; outline: as §1
[3] = Inhibition of sialyltransferase in HEK293 cells assessed as decrease in lectin binding after 3 days by biotinylated MAL2 lectin and streptavidin-PE based flow cytometry; format: cell-based, Homo sapiens; outline: as §1
[4] = Inhibition of sialyltransferase in human HeLa cells assessed as decrease in lectin binding after 3 days by biotinylated MAL2 lectin and streptavidin-PE based flow cytometry; format: cell-based; outline: as §1
[5] = Inhibition of sialyltransferase in mouse 9464D cells assessed as decrease in lectin binding after 3 days by biotinylated MAL2 lectin and streptavidin-PE based flow cytometry; format: cell-based; outline: as §1
[6] = Inhibition of sialyltransferase in mouse EL4 cells assessed as decrease in lectin binding after 3 days by biotinylated MAL2 lectin and streptavidin-PE based flow cytometry; format: cell-based; outline: as §1
B16-F10 [7] = experiment: Relative inhibitory potency, ratio of SiaFAc to compound EC50 for inhibition of sialyltransferase in mouse B16-F10 cells; format: cell-based
B16-F10 [8] = experiment: Cytotoxicity against mouse B16F10 cells assessed as reduction in metabolic activity at <51.2 uM after 3 days by MTT assay; format: ADME, cell-based; conditions: b16-f10, 72 h
B16-F10 [9] = experiment: Cytotoxicity against mouse B16F10 cells assessed as reduction in metabolic activity at 204.8 uM after 3 days by MTT assay; format: ADME, cell-based; conditions: b16-f10, 72 h
B16-F10 [10] = experiment: Effect on total cell surface glycosylation in mouse B16F10 cells assessed as inhibition of biotinylated PHA-L lectin binding at 102.4 uM after 3 days by flow cytometry; format: cell-based; conditions: b16-f10, 72 h
Outline: (§2)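 B16-F10 cells were exposed 3 days to 102.4 µM compound or DMSO. Staining used biotinylated lectins (AAL 5, PNA 5, GSL-I 1, LCA 1, PHA-L 1, PSA 1, SJA 1, WGA 1 µg/ml) in carbo-free blocking buffer with 1 mM CaCl and 1 mM MgCl for 45-60 min at 4 °C, then streptavidin-PE for 20 min at 4 °C. Flow cytometry read-out was MFI, mean ± SEM from two independent experiments.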

B16-F10 [11] = experiment: Effect on total cell surface glycosylation in mouse B16F10 cells assessed as inhibition of biotinylated PNA lectin binding at 102.4 uM after 3 days by flow cytometry; format: cell-based; conditions: b16-f10, 72 h; outline: as §2
B16-F10 [12] = experiment: Effect on total cell surface glycosylation in mouse B16F10 cells assessed as inhibition of biotinylated AAL-lectin binding at 102.4 uM after 3 days by flow cytometry; format: cell-based; conditions: b16-f10, 72 h; outline: as §2
B16-F10 [13] = experiment: Effect on total cell surface glycosylation in mouse B16F10 cells assessed as inhibition of biotinylated LCA-lectin binding at 102.4 uM after 3 days by flow cytometry; format: cell-based; conditions: b16-f10, 72 h; outline: as §2
B16-F10 [14] = experiment: Effect on total cell surface glycosylation in mouse B16F10 cells assessed as inhibition of biotinylated GSL1-lectin binding at 102.4 uM after 3 days by flow cytometry; format: cell-based; conditions: b16-f10, 72 h; outline: as §2
B16-F10 [15] = experiment: Effect on total cell surface glycosylation in mouse B16F10 cells assessed as inhibition of biotinylated WGA-lectin binding at 102.4 uM after 3 days by flow cytometry; format: cell-based; conditions: b16-f10, 72 h; outline: as §2
B16-F10 [16] = experiment: Effect on total cell surface glycosylation in mouse B16F10 cells assessed as inhibition of biotinylated SJA-lectin binding at 102.4 uM after 3 days by flow cytometry; format: cell-based; conditions: b16-f10, 72 h; outline: as §2
B16-F10 [17] = experiment: Effect on total cell surface glycosylation in mouse B16F10 cells assessed as inhibition of biotinylated PSA-lectin binding at 102.4 uM after 3 days by flow cytometry; format: cell-based; conditions: b16-f10, 72 h; outline: as §2
B16-F10 [18] = experiment: Inhibition of sialyltransferase in mouse B16-F10 cells assessed as recovery time for sialylation at 51.2 uM pretreated for 3 days followed by washing and re-seeding and measured after 6 days by biotinylated MAL2 lectin-based flow cytometry; format: cell-based
Outline: (§3)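 B16-F10 cells were pretreated 3 days with 25.6 or 51.2 µM compound or DMSO, washed, reseeded, and sampled daily for 6 days. They were stained with biotinylated MALII (5 µg/ml, 45-60 min, 4 °C) plus streptavidin-PE. Flow cytometry MFI was normalized to control as % lectin binding.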

B16-F10 [19] = experiment: Inhibition of sialyltransferase in mouse B16-F10 cells assessed as recovery time for sialylation at 25.6 uM pretreated for 3 days followed by washing and re-seeding and measured after 6 days by biotinylated MAL2 lectin-based flow cytometry; format: cell-based; outline: as §3

SMILES | pEC50 [1] | pEC50 [2] | pEC50 [3] | pEC50 [4] | pEC50 [5] | pEC50 [6] | Ratio EC50 (B16-F10 [7]) | Activity (B16-F10 [8]) | Activity (B16-F10 [9]) | Activity (B16-F10 [10]) | Activity (B16-F10 [11]) | Activity (B16-F10 [12]) | Activity (B16-F10 [13]) | Activity (B16-F10 [14]) | Activity (B16-F10 [15]) | Activity (B16-F10 [16]) | Activity (B16-F10 [17]) | TIME (B16-F10 [18]) | sialylation recovery time (B16-F10 [19])
COC(=O)C1(OC(C)=O)O[C@@H]([C@H](OC(C)=O)[C@@H](COC(C)=O)OC(C)=O)[C@H](NC(=O)C(F)(F)F)[C@@H](OC(C)=O)[C@H]1F (some centres not stated) | 4.84 | 5.48 | 4.37 | 4.59 | 4.33 | < 3.99 | 2 | Non-Toxic | Non-Toxic | Non-Toxic | Non-Toxic | Non-Toxic | Non-Toxic | Non-Toxic | Non-Toxic | Non-Toxic | Non-Toxic | 48 to 72 h | Active
COC(=O)C1(OC(C)=O)O[C@@H]([C@H](OC(C)=O)[C@@H](COC(C)=O)OC(C)=O)[C@H](NC(=O)OCC(C)C)[C@@H](OC(C)=O)[C@H]1F (some centres not stated) | 5.48 | 6.30 | 4.94 | 5.29 | 4.61 | 4.29 | 8 | Non-Toxic | Non-Toxic | Non-Toxic | Non-Toxic | Non-Toxic | Non-Toxic | Non-Toxic | Non-Toxic | Non-Toxic | Non-Toxic | 120 to 144 h | Active
COC(=O)C1(OC(C)=O)O[C@@H]([C@H](OC(C)=O)[C@@H](COC(C)=O)OC(C)=O)[C@H](NC(=O)COC(C)=O)[C@@H](OC(C)=O)[C@H]1F (some centres not stated) | 5.30 | 5.37 | 4.27 | 4.78 | < 3.99 | < 3.99 | 5 | Non-Toxic | Non-Toxic | Non-Toxic | Non-Toxic | Non-Toxic | Non-Toxic | Non-Toxic | Non-Toxic | Non-Toxic | Non-Toxic | 48 to 72 h | Active
COC(=O)C1(OC(C)=O)O[C@@H]([C@H](OC(C)=O)[C@@H](COC(C)=O)OC(C)=O)[C@H](NC(=O)OCC(Cl)(Cl)Cl)[C@@H](OC(C)=O)[C@H]1F (some centres not stated) | 5.42 | – | – | – | – | – | 7 | – | – | – | – | – | – | – | – | – | – | – | –
COC(=O)C1(OC(C)=O)O[C@@H]([C@H](OC(C)=O)[C@@H](COC(C)=O)OC(C)=O)[C@H](NC(=O)OCCF)[C@@H](OC(C)=O)[C@H]1F (some centres not stated) | 5.90 | – | – | – | – | – | 21 | – | – | – | – | – | – | – | – | – | – | – | –
C=CCOC(=O)N[C@H]1[C@H]([C@H](OC(C)=O)[C@@H](COC(C)=O)OC(C)=O)OC(OC(C)=O)(C(=O)OC)[C@H](F)[C@@H]1OC(C)=O (some centres not stated) | 5.86 | 6.39 | 5.74 | 5.75 | 5.16 | 4.40 | 19 | Non-Toxic | Non-Toxic | Non-Toxic | Non-Toxic | Non-Toxic | Non-Toxic | Non-Toxic | Non-Toxic | Non-Toxic | Non-Toxic | 120 to 144 h | Active
CCCCOC(=O)N[C@H]1[C@H]([C@H](OC(C)=O)[C@@H](COC(C)=O)OC(C)=O)OC(OC(C)=O)(C(=O)OC)[C@H](F)[C@@H]1OC(C)=O (some centres not stated) | 5.13 | – | – | – | – | – | 4 | – | – | – | – | – | – | – | – | – | – | – | –
COC(=O)N[C@H]1[C@H]([C@H](OC(C)=O)[C@@H](COC(C)=O)OC(C)=O)OC(OC(C)=O)(C(=O)OC)[C@H](F)[C@@H]1OC(C)=O (some centres not stated) | 5.31 | 5.70 | 5.48 | 5.20 | 4.74 | 4.23 | 5 | Non-Toxic | Non-Toxic | Non-Toxic | Non-Toxic | Non-Toxic | Non-Toxic | Non-Toxic | Non-Toxic | Non-Toxic | Non-Toxic | 120 to 144 h | Active
COC(=O)C1(OC(C)=O)O[C@@H]([C@H](OC(C)=O)[C@@H](COC(C)=O)OC(C)=O)[C@H](NC(=O)CCl)[C@@H](OC(C)=O)[C@H]1F (some centres not stated) | 4.75 | – | – | – | – | – | 1 | – | – | – | – | – | – | – | – | – | – | 48 to 72 h | –
COC(=O)C1(OC(C)=O)O[C@@H]([C@H](OC(C)=O)[C@@H](COC(C)=O)OC(C)=O)[C@H](NC(=O)CN=[N+]=[N-])[C@@H](OC(C)=O)[C@H]1F (some centres not stated) | 4.70 | 4.96 | 4.34 | 4.09 | < 3.99 | < 3.99 | 1 | Non-Toxic | Non-Toxic | Non-Toxic | Non-Toxic | Non-Toxic | Non-Toxic | Non-Toxic | Non-Toxic | Non-Toxic | Non-Toxic | 48 to 72 h | Active
COC(=O)C1(OC(C)=O)O[C@@H]([C@H](OC(C)=O)[C@@H](COC(C)=O)OC(C)=O)[C@H](NC(=O)OC(C)(C)C)[C@@H](OC(C)=O)[C@H]1F (some centres not stated) | 5.46 | 5.89 | 4.98 | 4.89 | 4.44 | 4.26 | 8 | Non-Toxic | Non-Toxic | Non-Toxic | Non-Toxic | Non-Toxic | Non-Toxic | Non-Toxic | Non-Toxic | Non-Toxic | Non-Toxic | 120 to 144 h | Active
COCCOC(=O)N[C@H]1[C@H]([C@H](OC(C)=O)[C@@H](COC(C)=O)OC(C)=O)OC(OC(C)=O)(C(=O)OC)[C@H](F)[C@@H]1OC(C)=O (some centres not stated) | 4.59 | – | – | – | – | ≤ 4.30 | 1 | – | – | – | – | – | – | – | – | – | – | – | –
COC(=O)C1(OC(C)=O)O[C@@H]([C@H](OC(C)=O)[C@@H](COC(C)=O)OC(C)=O)[C@H](NC(=O)OCc2ccccc2)[C@@H](OC(C)=O)[C@H]1F (some centres not stated) | 4.84 | – | – | – | – | – | 2 | – | – | – | – | – | – | – | – | – | – | – | –
